{
  "source": "ChEMBL document CHEMBL1134313",
  "about": "“Synthesis and biological evaluation of myoseverin derivatives: microtubule assembly inhibitors” (J Med Chem, 2001)",
  "key": {"Tubulin": {"biological_target": "Tubulin (Bos taurus, UniProt Q6B856+Q862L2+Q862F3)", "assay": "Inhibition of tubulin polymerization using bovine brain tubulin", "assay_type": "functional"}, "U-937 [1]": {"tested_on": "U-937", "assay": "Growth inhibition of human U937 cells", "assay_type": "functional", "method_in_brief": "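Proliferating U937 human leukemic cells were exposed to the compounds. Potency is reported as GI50, the concentration giving 50% growth inhibition. Toxicity was checked separately at up to 100 µM, as LC50.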"}, "U-937 [2]": {"tested_on": "U-937", "assay": "Toxicity towards human U937 cells.", "assay_type": "cell-based"}},
  "data": [
    {"compound": "COc1ccc(CNc2nc(NCc3ccc(OC)cc3)c3ncn(C4CCCC4)c3n2)cc1", "values": [
      {"measurement": "IC50", "setting": "Tubulin", "value": 3, "unit": "µM"},
      {"measurement": "GI50", "setting": "U-937 [1]", "value": 2, "unit": "µM"}
    ]},
    {"compound": "COc1ccc(CNc2nc(NCc3ccc(OC)cc3)c3ncn(C4CCOC4)c3n2)cc1", "note": "(stereo unspecified)", "values": [
      {"measurement": "IC50", "setting": "Tubulin", "value": 5, "unit": "µM"},
      {"measurement": "GI50", "setting": "U-937 [1]", "value": 4, "unit": "µM"}
    ]},
    {"compound": "COc1ccc(CNc2nc(NCc3ccc(OC)cc3)c3ncn(C4CCC4)c3n2)cc1", "values": [
      {"measurement": "IC50", "setting": "Tubulin", "value": 5, "unit": "µM"},
      {"measurement": "GI50", "setting": "U-937 [1]", "value": 5, "unit": "µM"}
    ]},
    {"compound": "COc1ccc(CNc2nc(NCc3ccc(OC)cc3)c3ncn(C4CCNCC4)c3n2)cc1", "values": [
      {"measurement": "IC50", "setting": "Tubulin", "value": 5, "unit": "µM"},
      {"measurement": "LC50", "setting": "U-937 [2]", "value": 40, "unit": "µM"},
      {"measurement": "GI50", "setting": "U-937 [1]", "value": 6, "unit": "µM"}
    ]},
    {"compound": "COc1ccc(CNc2nc(NCc3ccc(OC)cc3)c3ncn(C)c3n2)cc1", "values": [
      {"measurement": "IC50", "setting": "Tubulin", "value": 25, "unit": "µM"},
      {"measurement": "GI50", "setting": "U-937 [1]", "value": 12, "unit": "µM"}
    ]},
    {"compound": "CCn1cnc2c(NCc3ccc(OC)cc3)nc(NCc3ccc(OC)cc3)nc21", "values": [
      {"measurement": "IC50", "setting": "Tubulin", "value": 25, "unit": "µM"},
      {"measurement": "GI50", "setting": "U-937 [1]", "value": 6, "unit": "µM"}
    ]},
    {"compound": "COc1ccc(CNc2nc(NCc3ccc(OC)cc3)c3ncn(C4CCCCC4)c3n2)cc1", "values": [
      {"measurement": "IC50", "setting": "Tubulin", "value": 2, "unit": "µM"},
      {"measurement": "GI50", "setting": "U-937 [1]", "value": 0.2, "unit": "µM"}
    ]},
    {"compound": "COc1ccc(CNc2nc(NCc3ccc(OC)cc3)c3ncn(C4CCC(O)CC4)c3n2)cc1", "note": "(stereo unspecified)", "values": [
      {"measurement": "IC50", "setting": "Tubulin", "value": 3, "unit": "µM"},
      {"measurement": "GI50", "setting": "U-937 [1]", "value": 2, "unit": "µM"}
    ]},
    {"compound": "COc1ccc(CNc2nc(NCc3ccc(OC)cc3)c3[nH]cnc3n2)cc1", "values": [
      {"measurement": "IC50", "setting": "Tubulin", "value": 50, "unit": "µM"},
      {"measurement": "GI50", "setting": "U-937 [1]", "value": 18, "unit": "µM"}
    ]},
    {"compound": "COc1ccc(CNc2nc(NCc3ccc(OC)cc3)c3ncn(C(C)C)c3n2)cc1", "note": "[MYOSEVERIN]", "values": [
      {"measurement": "IC50", "setting": "Tubulin", "value": 8, "unit": "µM"},
      {"measurement": "GI50", "setting": "U-937 [1]", "value": 4, "unit": "µM"}
    ]}
  ]
}
